# Experimental data of several laboratories.
# Target: Maternal embryonic leucine zipper kinase (MELK, Homo sapiens, UniProt Q14680)
SMILES,observed,mode,method,concentration,measurement,value
C#Cc1cc(-c2cc(Nc3nc(N[C@@H](C)c4ccc(F)cn4)ncc3Cl)n[nH]2)ccc1C=O,enzyme activity,inhibitor,,0.2 µM,inhibition,34.3%
CCCCC(=O)Nc1ccc(-c2ccc3ncn(CCC)c(=O)c3c2)cn1,binding,,competition with immobilised ligand,0.5 µM,remaining binding,86%
C1=C/COCc2cc(ccc2OCCN2CCCC2)Nc2nccc(n2)-c2cccc(c2)COC/1,binding,,,0.1 µM,remaining binding,84%
CC#CC(=O)N1CCC[C@H]1c1nc(-c2ccc(C(=O)Nc3ccccn3)cc2)c2c(N)nccn12,enzyme activity,inhibitor,,1 µM,inhibition,41%
C[C@H]1CC[C@H](n2c3cnccc3c3cnc(Nc4ccc5c(n4)CCN(C(=O)CO)C5)nc32)CC1,cell-free assay,,,1 µM,remaining signal,24%
COc1ccc2oc(-c3ccc4nc(N)oc4c3)c/c(=N\c3ccccc3NC(=O)CCN)c2c1,binding,,,1 µM,remaining binding,99%
CO[C@@H]1[C@H](N(C)C(=O)c2ccccc2)C[C@H]2O[C@]1(C)n1c3ccccc3c3c4c(c5c6ccccc6n2c5c31)C(=O)NC4,enzyme activity,inhibitor,,1 µM,inhibition,60%
CN1CCN(C(=O)c2ccc(NC(=O)Nc3ccc(N(C)c4ccnc(Nc5ccc(CS(C)(=O)=O)cc5)n4)cc3)cc2)CC1,binding,,,1 µM,remaining binding,81%
